Source: ChEMBL document CHEMBL4411315, “Discovery of Novel Dual Histone Deacetylase and Mammalian Target of Rapamycin Target Inhibitors as a Promising Strategy for Cancer Therapy” (J Med Chem, 2019)

Tests used:
HCT-116 [1] = assay: Antiproliferative activity against human HCT116 cells after 72 hrs by MTT assay; assay type: functional, cell-based; details: HCT-116, 72 h
Raji = assay: Antiproliferative activity against human Raji cells after 72 hrs by MTT assay; assay type: functional, cell-based
Method in brief: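 Log-phase cells were plated at 10000-15000 per well and exposed to serial concentrations after 24 h for 72 h. Read-out was MTT for 1-3 h, then 20% SDS overnight and absorbance at 570 nm. IC50 was calculated from growth versus untreated control, as mean ± SEM of at least three independent experiments.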

MM1.S = assay: Antiproliferative activity against human MM1S cells after 72 hrs by MTT assay; assay type: functional, cell-based
MCF7 = assay: Antiproliferative activity against human MCF7 cells after 72 hrs by MTT assay; assay type: functional, cell-based; details: MCF7, 72 h
[2] = target: PI3-kinase p110-alpha/p85-alpha (Homo sapiens) (UniProt P27986+P42336); assay: Inhibition of recombinant human full length N-terminal His-tagged/untagged p110alpha/p85alpha expressed in baculovirus expression system at 500 nM using PIP2 as substrate after 1 hr by Kinase-Glo reagent-based assay relative to control
[3] = target: Serine/threonine-protein kinase mTOR (Homo sapiens, UniProt P42345); assay: Inhibition of recombinant N-terminal FLAG-tagged human mTOR (1362 to end residues) at 500 nM using ULight-4E-BP1 (Thr37/46) peptide as substrate after 1 hr by fluorescence assay relative to control
HCT-116 [4] = assay: Antiproliferative activity against human HCT116 cells at 5 uM after 72 hrs by MTT assay relative to control; assay type: functional; details: HCT-116, 72 h
Method in brief: (§1)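 HCT116 cells were grown in DMEM and Ramos cells in RPMI 1640, each with 10% FBS and penicillin/streptomycin, at 37 °C in 5% CO2. Log-phase cells were seeded at 10000-15000 per well and dosed after 24 h at 5 or 0.5 μM for 72 h. MTT was added for 1-3 h, followed by 20% SDS overnight, and A570 was read. Percent inhibition is relative to untreated control, as the mean of at least two experiments.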

HCT-116 [5] = assay: Antiproliferative activity against human HCT116 cells at 0.5 uM after 72 hrs by MTT assay relative to control; assay type: functional; details: HCT-116, 72 h; method in brief: as §1
Ramos [6] = assay: Antiproliferative activity against human Ramos cells at 5 uM after 72 hrs by MTT assay relative to control; assay type: functional; method in brief: as §1
Ramos [7] = assay: Antiproliferative activity against human Ramos cells at 0.5 uM after 72 hrs by MTT assay relative to control; assay type: functional; method in brief: as §1
MV4-11 = assay: Antiproliferative activity against human MV4-11 cells after 72 hrs by MTT assay; assay type: functional, cell-based; details: MV4-11, 72 h
OCI-AML2 = assay: Antiproliferative activity against human OCI-AML2 cells after 72 hrs by MTT assay; assay type: functional, cell-based; details: OCI-AML2, 72 h
OCI-AML-3 = assay: Antiproliferative activity against human OCI-AML3 cells after 72 hrs by MTT assay; assay type: functional, cell-based; details: OCI-AML-3, 72 h

CC(O)CNC(=O)Nc1ccc(-c2nc(N3CCOCC3)c3cnn(CCCCCCC(=O)NO)c3n2)cc1 (stereo unspecified)
IC50 (HCT-116 [1]): 441 nM
IC50 (Raji): 153 nM
IC50 (MM1.S): 305 nM

CNC(=O)Nc1ccc(-c2nc(N3CCOCC3)c3cnn(CCCCCCC(=O)NO)c3n2)cc1
IC50 (HCT-116 [1]): 51.6 nM
IC50 (Raji): 3.5 nM
IC50 (MM1.S): 13.4 nM

Nc1ncc(-c2nc(N3CCOCC3)c3cnn(CCCCCCC(=O)NO)c3n2)cn1
IC50 (HCT-116 [1]): 163 nM
IC50 (Raji): 31.7 nM
IC50 (MCF7): 221 nM
IC50 (MM1.S): 32.6 nM
inhibition [2]: 1.2%
inhibition [3]: 40%

O=C(CCCCCCn1ncc2c(N3CCOCC3)nc(-c3ccc(NC(=O)NCCO)cc3)nc21)NO
IC50 (HCT-116 [1]): 57.2 nM
IC50 (Raji): 61.1 nM
IC50 (MM1.S): 60.3 nM

O=C(CCCn1ncc2c(N3CCOCC3)nc(N3CCOCC3)nc21)NO
inhibition at 5 µM (HCT-116 [4]): 30.1%
inhibition at 0.5 µM (HCT-116 [5]): 15.7%
inhibition at 5 µM (Ramos [6]): 39.6%
inhibition at 0.5 µM (Ramos [7]): 20.5%
inhibition [2]: 17%
inhibition [3]: 21%

O=C(CCCCCCn1ncc2c(N3CCOCC3)nc(N3CCOCC3)nc21)NO
inhibition at 5 µM (HCT-116 [4]): 95.2%
inhibition at 0.5 µM (HCT-116 [5]): 92.9%
inhibition at 5 µM (Ramos [6]): 97.4%
inhibition at 0.5 µM (Ramos [7]): 91%
IC50 (HCT-116 [1]): 89.9 nM
IC50 (Raji): 159 nM
IC50 (MCF7): 372 nM
IC50 (MM1.S): 192 nM
inhibition [2]: 4.5%
inhibition [3]: 2.2%

O=C(CCCCCCn1ncc2c(N3CCOCC3)nc(-c3ccc(NC(=O)N4CCSCC4)cc3)nc21)NO
IC50 (HCT-116 [1]): 68 nM
IC50 (Raji): 148 nM
IC50 (MM1.S): 39.2 nM
IC50 (MV4-11): 13.9 nM
IC50 (OCI-AML2): 16.9 nM
IC50 (OCI-AML-3): 15 nM

COc1ccc(-c2nc(N3CCOCC3)c3cnn(CCCCCCC(=O)NO)c3n2)cn1
IC50 (HCT-116 [1]): 66.9 nM
IC50 (Raji): 44.9 nM
IC50 (MCF7): 372 nM
IC50 (MM1.S): > 500 nM
inhibition [2]: 3.3%
inhibition [3]: 58%

O=C(CCCCCCn1ncc2c(N3CCOCC3)nc(-c3ccsc3)nc21)NO
IC50 (HCT-116 [1]): 72.8 nM
IC50 (Raji): 14.6 nM
IC50 (MCF7): 202 nM
IC50 (MM1.S): 35.6 nM
inhibition [2]: 9.7%
inhibition [3]: 55%

CN1CCN(c2nc(N3CCOCC3)c3cnn(CCCCCCC(=O)NO)c3n2)CC1
inhibition at 5 µM (HCT-116 [4]): 80.3%
inhibition at 0.5 µM (HCT-116 [5]): 59.9%
inhibition at 5 µM (Ramos [6]): 99.5%
inhibition at 0.5 µM (Ramos [7]): 90.1%
inhibition [2]: -6.2%
inhibition [3]: -0.4%

O=C(CCCCCCCn1ncc2c(N3CCOCC3)nc(N3CCOCC3)nc21)NO
inhibition at 5 µM (HCT-116 [4]): 71.8%
inhibition at 0.5 µM (HCT-116 [5]): 13.8%
inhibition at 5 µM (Ramos [6]): 99.1%
inhibition at 0.5 µM (Ramos [7]): 26.9%
inhibition [2]: -1.2%
inhibition [3]: 4.4%

CS(=O)(=O)c1ccc(-c2nc(N3CCOCC3)c3cnn(CCCCCCC(=O)NO)c3n2)cc1
IC50 (HCT-116 [1]): 76.5 nM
IC50 (Raji): 111 nM
IC50 (MCF7): > 500 nM
IC50 (MM1.S): 168 nM
inhibition [2]: 31%
inhibition [3]: 64%

Nc1ccc(-c2nc(N3CCOCC3)c3cnn(CCCCCCC(=O)NO)c3n2)cn1
IC50 (HCT-116 [1]): 61.3 nM
IC50 (Raji): 7.1 nM
IC50 (MCF7): 163 nM
IC50 (MM1.S): 8.4 nM
inhibition [2]: 1.9%
inhibition [3]: 35%

COc1ccc(-c2nc(N3CCOCC3)c3cnn(CCCCCCC(=O)NO)c3n2)cc1
IC50 (HCT-116 [1]): 38 nM
IC50 (Raji): 29.3 nM
IC50 (MCF7): 70.6 nM
IC50 (MM1.S): 354 nM
inhibition [2]: -1%
inhibition [3]: 38%

CN1CCN(c2nc(N3CCOCC3)c3cnn(CCCCCC(=O)NO)c3n2)CC1
inhibition at 5 µM (HCT-116 [4]): 56.9%
inhibition at 0.5 µM (HCT-116 [5]): 10.2%
inhibition at 5 µM (Ramos [6]): 99.5%
inhibition at 0.5 µM (Ramos [7]): 91.2%
inhibition [2]: 1.5%
inhibition [3]: -1.7%

O=C(CCCCCCn1ncc2c(N3CCOCC3)nc(-c3ccc(NC(=O)N4CCOCC4)cc3)nc21)NO
IC50 (HCT-116 [1]): 100 nM
IC50 (Raji): 14.6 nM
IC50 (MM1.S): 27.8 nM
IC50 (MV4-11): 12.6 nM
IC50 (OCI-AML2): 29 nM
IC50 (OCI-AML-3): 30.1 nM
